Source: ChEMBL document CHEMBL2029242 (J Med Chem, 2012)
Activity calls are given as the source filed them. The calls are words filed in the database; no cut-off is given here.

Assays:
[1] = AUC (infinity) in Cynomolgus monkey at 10 mg/kg, po; assay type: ADME, organism-based, Macaca fascicularis; parameters: dose 10 mg/kg, route oral, time infinity; conditions: plasma
Procedure, shortened: (§1)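 Single-dose PK. Rats: male Sprague−Dawley, jugular-catheterized, 1 mg/kg iv in 3:1 PEG400/water (n = 2) and 10 mg/kg po in Pharmatek #6 (n = 3). Female athymic nude mice: 100 mg/kg po in Pharmatek #6 (n = 3). Beagle dogs and male cynomolgus monkeys (n = 3): crossover, 1 mg/kg iv and 10 mg/kg po in 22% HPβCD, overnight fast. Plasma LC-MS/MS to 24 h; noncompartmental parameters, mean ± SD.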

[2] = Clearance in Sprague-Dawley rat at 1 mg/kg, iv and 10 mg/kg, po; assay type: ADME, organism-based; conditions: in vivo; procedure, shortened: as §1
[3] = molecular target: Cytochrome P450 2C9 (Homo sapiens, UniProt P11712); assay: Inhibition of human CYP2C9; assay type: ADME
Sequence of Cytochrome P450 2C9 (P11712 whole entry, canonical isoform): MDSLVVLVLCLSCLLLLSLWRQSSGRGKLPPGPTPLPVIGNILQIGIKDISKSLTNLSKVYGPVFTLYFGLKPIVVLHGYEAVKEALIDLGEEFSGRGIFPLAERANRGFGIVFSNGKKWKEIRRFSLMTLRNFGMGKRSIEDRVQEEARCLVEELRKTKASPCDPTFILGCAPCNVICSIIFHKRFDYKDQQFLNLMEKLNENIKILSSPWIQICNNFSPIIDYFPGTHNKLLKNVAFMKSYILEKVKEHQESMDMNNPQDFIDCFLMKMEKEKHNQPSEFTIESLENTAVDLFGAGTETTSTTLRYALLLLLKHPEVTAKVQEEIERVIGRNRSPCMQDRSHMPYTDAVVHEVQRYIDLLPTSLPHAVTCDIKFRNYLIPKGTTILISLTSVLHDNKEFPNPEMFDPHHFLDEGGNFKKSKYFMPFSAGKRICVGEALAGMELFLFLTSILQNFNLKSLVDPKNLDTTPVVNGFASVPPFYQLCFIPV
Procedure, shortened: (§2)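 Pooled human liver microsomes (0.25 mg/mL) with NADPH (1 mM) and five pooled probe substrates (testosterone, diclofenac, dextromethorphan, mephenytoin, phenacetin). Test compound ran at eight concentrations, 0.31−40 μM, 20 min at 37 °C, with pooled control inhibitors in parallel. Isoform-specific metabolites were measured by LC-MS/MS.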

[4] = tested on: COLO 205; assay: Antitumor activity against human COLO205 cells xenografted in athymic nude mouse at 30 mg/kg, po bid for 14 days; assay type: functional, organism-based; parameters: dose 30 mg/kg
Procedure, shortened: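 Athymic nude mice carried subcutaneous flank Colo-205 xenografts (1 × 10^6 cells), randomized at 150−200 mm3 (n = 10/group). Oral dosing BID for 14 days in 22% HPβCD against vehicle controls. Caliper volumes W2(L/2) taken three times weekly. Partial regression: volume fell in ≥3 successive measurements to below the starting volume while the tumor stayed palpable.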

[5] = molecular target: Cytochrome P450 2C19 (Homo sapiens, UniProt P33261); assay: Inhibition of human CYP2C19; assay type: ADME; procedure, shortened: as §2
Sequence of Cytochrome P450 2C19 (P33261 whole entry): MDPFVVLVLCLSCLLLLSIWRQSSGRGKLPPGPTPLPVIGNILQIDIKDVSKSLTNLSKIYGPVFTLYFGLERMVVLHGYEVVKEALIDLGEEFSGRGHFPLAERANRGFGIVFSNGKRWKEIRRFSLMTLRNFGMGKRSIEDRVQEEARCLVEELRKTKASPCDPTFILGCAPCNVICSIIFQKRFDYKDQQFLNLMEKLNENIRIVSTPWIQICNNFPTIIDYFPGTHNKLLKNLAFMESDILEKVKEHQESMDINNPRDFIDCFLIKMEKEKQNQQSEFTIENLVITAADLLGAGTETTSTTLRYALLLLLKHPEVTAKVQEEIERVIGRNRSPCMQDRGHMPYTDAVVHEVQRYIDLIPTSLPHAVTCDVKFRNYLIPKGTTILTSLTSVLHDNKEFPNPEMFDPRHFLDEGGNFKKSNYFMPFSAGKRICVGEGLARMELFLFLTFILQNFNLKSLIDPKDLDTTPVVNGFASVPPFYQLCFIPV

[6] = tested on: COLO 205; assay: Cytotoxicity against human COLO205 cells expressing BRAF V600E mutant after 72 hrs by cell titer blue assay; assay type: functional, cell-based; conditions: COLO 205, 72 h
Procedure, shortened: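 Cells were grown in ATCC-recommended media and kept overnight in 0.5% serum. They were then exposed to compound for 72 h, and Cell Titer Blue was added for 3 h. EC50 came from fluorometric concentration−response curves, run in duplicate and repeated at least once.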

[7] = Half life in beagle dog at 1 mg/kg, iv and 10 mg/kg, po; assay type: ADME, organism-based, Canis lupus familiaris; conditions: in vivo; procedure, shortened: as §1
[8] = tested on: Mus musculus; assay: Inhibition of BRAF V600E mutant-mediated MEK phosphorylation in human COLO205 cells xenografted in athymic nude mouse at 30 mg/kg, po after 2 hrs; assay type: functional; conditions: COLO 205, 2 h
Procedure, shortened: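 Mice bearing Colo-205 xenografts got one oral dose in 22% HPβCD; vehicle controls were run. Tumors were collected at time points over 24 h and lysed. pMEK and total MEK in the lysates were measured by immunoblotting and ELISA, and pMEK was normalized to total MEK.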

[9] = Clearance in beagle dog at 1 mg/kg, iv and 10 mg/kg, po; assay type: ADME, organism-based, Canis lupus familiaris; conditions: in vivo; procedure, shortened: as §1
[10] = Half life in mouse liver microsomes; assay type: ADME, Microsome
Procedure, shortened: (§3)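 Pooled liver microsomes (0.5 mg/mL) in 0.1 M phosphate pH 7.4 with 6.5 mM MgCl2 and compound at 1 μM (0.2% DMSO). NADPH (1 mM) started the reaction at 37 °C, with minus-NADPH and testosterone controls. Aliquots taken at 0, 5, 15, 30 and 60 min were quenched in acetonitrile; duplicates.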

[11] = Tmax in Cynomolgus monkey at 10 mg/kg, po; assay type: ADME, organism-based, Macaca fascicularis; parameters: dose 10 mg/kg, route oral; conditions: in vivo
Procedure, shortened: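 Male non-naive cynomolgus monkeys (2.6–3.4 kg) and beagle dogs (10.3–11.9 kg), n = 3 each, were dosed in a crossover design with a ≥7-day washout. Doses were 10 mg/kg by nasogastric gavage and 1 mg/kg as a saphenous iv bolus, both free base in 22% HPβCD. Animals were fasted overnight until about 4 h post dose. Femoral plasma was sampled from predose to 24 h and analyzed by LC-MS/MS. Parameters came from noncompartmental analysis; mean ± SD reported.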

[12] = molecular target: Tyrosine-protein kinase JAK1 (Homo sapiens, UniProt P23458); assay: Inhibition of JAK1 in human HEK293 cells after 1 hr by competition binding assay; assay type: cell-based
Sequence of Tyrosine-protein kinase JAK1 (P23458 whole entry): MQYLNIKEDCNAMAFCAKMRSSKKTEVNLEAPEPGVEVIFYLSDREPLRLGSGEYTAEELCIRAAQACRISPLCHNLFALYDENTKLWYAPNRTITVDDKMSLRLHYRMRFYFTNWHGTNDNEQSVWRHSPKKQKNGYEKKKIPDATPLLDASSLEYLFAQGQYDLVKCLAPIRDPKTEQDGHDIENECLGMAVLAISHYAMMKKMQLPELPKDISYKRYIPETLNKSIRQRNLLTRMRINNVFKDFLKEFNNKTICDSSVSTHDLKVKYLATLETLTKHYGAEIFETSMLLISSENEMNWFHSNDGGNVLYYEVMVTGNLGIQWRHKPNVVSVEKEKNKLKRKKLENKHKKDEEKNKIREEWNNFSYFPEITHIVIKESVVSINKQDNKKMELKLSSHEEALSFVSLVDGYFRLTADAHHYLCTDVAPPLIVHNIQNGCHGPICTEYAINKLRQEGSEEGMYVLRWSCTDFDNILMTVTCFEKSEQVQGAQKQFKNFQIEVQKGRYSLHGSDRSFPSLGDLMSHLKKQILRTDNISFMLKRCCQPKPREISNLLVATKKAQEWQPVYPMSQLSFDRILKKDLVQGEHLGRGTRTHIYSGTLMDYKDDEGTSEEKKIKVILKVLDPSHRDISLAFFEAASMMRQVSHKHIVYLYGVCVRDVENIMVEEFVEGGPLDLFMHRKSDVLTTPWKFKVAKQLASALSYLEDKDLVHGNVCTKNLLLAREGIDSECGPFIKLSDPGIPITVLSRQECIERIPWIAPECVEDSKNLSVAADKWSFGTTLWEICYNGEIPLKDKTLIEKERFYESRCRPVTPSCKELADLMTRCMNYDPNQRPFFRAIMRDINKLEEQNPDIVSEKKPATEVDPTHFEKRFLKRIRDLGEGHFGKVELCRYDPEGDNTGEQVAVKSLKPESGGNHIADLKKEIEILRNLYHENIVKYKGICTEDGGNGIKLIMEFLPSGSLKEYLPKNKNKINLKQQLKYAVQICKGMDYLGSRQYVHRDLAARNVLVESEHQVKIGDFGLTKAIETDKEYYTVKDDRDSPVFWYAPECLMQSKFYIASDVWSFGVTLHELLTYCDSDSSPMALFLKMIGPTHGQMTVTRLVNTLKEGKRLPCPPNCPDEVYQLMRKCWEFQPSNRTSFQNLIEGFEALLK
Procedure, shortened: (§4)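 KINOMEscan competition binding. Binding reactions ran at rt for 1 h. Unbound kinase was captured on an immobilized affinity ligand and quantified by qPCR. Each kinase was tested individually.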

[13] = Cmax in Sprague-Dawley rat at 10 mg/kg, po; assay type: ADME, organism-based; parameters: dose 10 mg/kg, route oral; conditions: in vivo; procedure, shortened: as §1
[14] = tested on: Mus musculus; assay: Toxicity in athymic nude mouse xenografted with human COLO205 cells at 100 mg/kg, po bid for 14 days measured upto 1 week post dosing; assay type: organism-based, COLO 205; parameters: dose 100 mg/kg, route oral; conditions: in vivo
Procedure, shortened: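 Athymic nude mice (20–25 g) were inoculated subcutaneously in the flank with 1×10^6 Colo-205 cells. At 150–200 mm3 they were randomized (n = 10/group) to oral vehicle (22% HPβCD) or 10, 30 or 100 mg/kg BID for 14 days. Calipers were used three times weekly. Body weight and behavior were monitored, with 7–10 days of follow-up after dosing. Partial regression meant volume falling in ≥3 successive measurements, ending below baseline but still palpable.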

[15] = molecular target: Mitogen-activated protein kinase 3 (Homo sapiens, UniProt P27361); assay: Inhibition of ERK1 in human HEK293 cells after 1 hr by competition binding assay; assay type: cell-based; procedure, shortened: as §4
Sequence of Mitogen-activated protein kinase 3 (P27361 whole entry): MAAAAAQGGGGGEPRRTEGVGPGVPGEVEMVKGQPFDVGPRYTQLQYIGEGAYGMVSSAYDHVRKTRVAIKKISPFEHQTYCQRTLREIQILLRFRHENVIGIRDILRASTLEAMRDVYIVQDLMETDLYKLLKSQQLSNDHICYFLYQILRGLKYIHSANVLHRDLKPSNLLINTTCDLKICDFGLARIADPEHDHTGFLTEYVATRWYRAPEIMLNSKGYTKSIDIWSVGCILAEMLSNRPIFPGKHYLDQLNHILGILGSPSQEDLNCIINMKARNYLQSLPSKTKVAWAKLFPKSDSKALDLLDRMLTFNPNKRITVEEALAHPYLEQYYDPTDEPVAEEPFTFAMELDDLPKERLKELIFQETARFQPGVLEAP

[16] = Stability in rat liver microsomes assessed as compound remaining at 1 uM after 60 mins; assay type: ADME, Microsome; conditions: read-out: Stability
Procedure, shortened: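 Pooled liver microsomes (0.5 mg/mL) were premixed with 0.1 M phosphate buffer pH 7.4, 6.5 mM MgCl2 and test compound (1 μM final, 0.2% DMSO). NADPH (1 mM) started the reaction at 37 °C, in duplicate. Minus-NADPH and testosterone controls were included. Aliquots were taken at 0, 5, 15, 30 and 60 min and quenched in acetonitrile containing internal standard.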

[17] = Terminal half life in Sprague-Dawley rat at 1 mg/kg, iv and 10 mg/kg, po; assay type: ADME, organism-based; conditions: in vivo, read-out: beta t1/2 (converted)
Procedure, shortened: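 Male Sprague-Dawley rats (250–350 g, jugular-catheterized) received a single dose either iv at 1 mg/kg in 3:1 PEG400/water (n = 2) or po at 10 mg/kg in Pharmatek #6 (n = 3). Plasma was sampled at 5 min (iv only), 15 and 30 min, and 1, 2, 4, 6 and 24 h. Samples were analyzed by LC-MS/MS after acetonitrile precipitation. Parameters came from noncompartmental linear-trapezoidal analysis of individual animals.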

[18] = AUC (infinity) in Sprague-Dawley rat at 10 mg/kg, po; assay type: ADME, organism-based; parameters: time infinity, dose 10 mg/kg, route oral; conditions: plasma; procedure, shortened: as §1
[19] = molecular target: Serine/threonine-protein kinase B-raf (Homo sapiens, UniProt P15056); assay: Inhibition of wild type BRAF in human HEK293 cells after 1 hr by competition binding assay; assay type: cell-based; procedure, shortened: as §4
Sequence of Serine/threonine-protein kinase B-raf (Homo sapiens, UniProt P15056) (P15056 whole entry): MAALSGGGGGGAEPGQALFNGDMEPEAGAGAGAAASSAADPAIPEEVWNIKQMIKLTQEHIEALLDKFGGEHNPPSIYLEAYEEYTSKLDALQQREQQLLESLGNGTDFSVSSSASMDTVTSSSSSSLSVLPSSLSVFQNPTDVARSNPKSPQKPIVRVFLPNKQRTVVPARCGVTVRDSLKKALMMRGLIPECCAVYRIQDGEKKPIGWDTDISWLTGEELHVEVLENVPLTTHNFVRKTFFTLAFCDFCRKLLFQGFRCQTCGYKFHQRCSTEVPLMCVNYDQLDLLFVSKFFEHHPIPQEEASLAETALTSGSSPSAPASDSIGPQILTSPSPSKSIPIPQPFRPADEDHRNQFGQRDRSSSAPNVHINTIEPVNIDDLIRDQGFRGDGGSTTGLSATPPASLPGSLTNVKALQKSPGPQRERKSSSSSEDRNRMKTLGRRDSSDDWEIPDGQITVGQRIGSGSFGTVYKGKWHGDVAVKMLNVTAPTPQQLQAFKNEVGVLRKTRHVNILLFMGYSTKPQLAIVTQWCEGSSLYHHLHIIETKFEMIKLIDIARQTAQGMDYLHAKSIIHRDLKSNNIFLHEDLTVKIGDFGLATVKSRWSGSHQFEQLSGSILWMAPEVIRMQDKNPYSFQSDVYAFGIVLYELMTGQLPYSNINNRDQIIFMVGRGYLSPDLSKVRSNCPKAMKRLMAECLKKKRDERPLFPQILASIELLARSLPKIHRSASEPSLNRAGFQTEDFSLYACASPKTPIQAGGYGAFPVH

[20] = molecular target: Serine/threonine-protein kinase B-raf (Homo sapiens, UniProt P15056, V600E)
Sequence of Serine/threonine-protein kinase B-raf (Homo sapiens, UniProt P15056, V600E) (P15056 2-766 V600E limits assumed): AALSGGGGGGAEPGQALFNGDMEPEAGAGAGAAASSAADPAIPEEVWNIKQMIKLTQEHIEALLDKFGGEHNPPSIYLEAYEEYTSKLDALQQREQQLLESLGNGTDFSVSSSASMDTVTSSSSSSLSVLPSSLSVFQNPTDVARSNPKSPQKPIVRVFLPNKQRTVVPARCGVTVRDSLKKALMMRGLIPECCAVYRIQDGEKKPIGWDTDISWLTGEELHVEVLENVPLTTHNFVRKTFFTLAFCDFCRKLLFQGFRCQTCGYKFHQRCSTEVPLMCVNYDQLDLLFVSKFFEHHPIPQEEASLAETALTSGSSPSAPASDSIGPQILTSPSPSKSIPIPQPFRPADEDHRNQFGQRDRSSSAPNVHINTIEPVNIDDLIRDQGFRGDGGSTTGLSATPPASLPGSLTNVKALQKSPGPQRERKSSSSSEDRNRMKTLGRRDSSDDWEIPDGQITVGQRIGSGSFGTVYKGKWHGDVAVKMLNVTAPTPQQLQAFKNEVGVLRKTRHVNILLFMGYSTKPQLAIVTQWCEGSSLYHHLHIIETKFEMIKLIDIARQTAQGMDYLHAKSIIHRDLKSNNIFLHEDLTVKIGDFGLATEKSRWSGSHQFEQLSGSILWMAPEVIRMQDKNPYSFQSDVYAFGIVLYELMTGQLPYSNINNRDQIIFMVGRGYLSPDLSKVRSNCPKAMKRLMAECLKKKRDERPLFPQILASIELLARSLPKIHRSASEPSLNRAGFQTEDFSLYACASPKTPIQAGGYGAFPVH

[21] = molecular target: RAF proto-oncogene serine/threonine-protein kinase (Homo sapiens, UniProt P04049); assay: Inhibition of CRAF in human HEK293 cells after 1 hr by competition binding assay; assay type: cell-based
Sequence of RAF proto-oncogene serine/threonine-protein kinase (P04049 whole entry): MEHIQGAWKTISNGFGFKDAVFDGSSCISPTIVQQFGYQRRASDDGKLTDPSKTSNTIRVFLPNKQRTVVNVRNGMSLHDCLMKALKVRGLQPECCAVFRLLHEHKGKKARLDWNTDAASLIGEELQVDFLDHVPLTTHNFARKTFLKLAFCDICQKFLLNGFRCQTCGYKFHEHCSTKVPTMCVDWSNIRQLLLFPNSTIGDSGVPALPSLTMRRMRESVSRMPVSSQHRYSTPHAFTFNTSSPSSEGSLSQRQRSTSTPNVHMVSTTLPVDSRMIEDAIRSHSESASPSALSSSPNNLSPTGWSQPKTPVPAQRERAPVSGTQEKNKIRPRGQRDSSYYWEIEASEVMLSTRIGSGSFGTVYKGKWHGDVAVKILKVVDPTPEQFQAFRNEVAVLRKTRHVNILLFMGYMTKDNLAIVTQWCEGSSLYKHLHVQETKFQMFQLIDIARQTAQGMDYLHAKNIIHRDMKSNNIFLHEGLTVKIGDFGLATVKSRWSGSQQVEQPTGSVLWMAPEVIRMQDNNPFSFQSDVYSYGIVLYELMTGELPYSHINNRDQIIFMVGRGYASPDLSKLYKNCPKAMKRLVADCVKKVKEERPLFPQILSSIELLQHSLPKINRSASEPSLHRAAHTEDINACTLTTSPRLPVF
Procedure, shortened: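 KINOMEscan competition binding. Binding reactions run at rt for 1 h. Kinase not bound to compound is captured on an immobilized affinity ligand and quantified by qPCR.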

[22] = Half life in Cynomolgus monkey liver microsomes; assay type: ADME, Macaca fascicularis, Microsome; procedure, shortened: as §3

AUC(0-inf) [1]: 92.2 µM·h
clearance [2]: 3.4 mL/min/kg
IC50 [3]: > 10000 nM
IC50 [5]: 3400 nM
half-life [7]: 12 h
clearance [9]: 5 mL/min/kg
half-life [10]: > 1 h
Tmax [11]: 4 h
Kd [12]: > 10000 nM
Cmax [13]: 6.5 µM
Kd [15]: > 10000 nM
remaining at 1 h, 1 µM [16]: 81%
half-life [17]: 7.8 h
AUC(0-inf) [18]: 74.4 µM·h
Kd [19]: 36 nM
Kd [20]: 14 nM
Kd [21]: 39 nM
half-life [22]: > 1 h
SMILES: COc1cc2ncnc(Oc3cccc(NC(=O)Nc4cc(C(C)(C)C(F)(F)F)on4)c3)c2cc1OC [CEP-32496]
Activity [4]: Active
EC50 [6]: 36 nM
inhibition in vivo at 30 mg/kg [8]: 50%
Activity [14]: Non-toxic
